In PMC11303814 (Nature Communications, 2024):
Numbering of substitutions follows the chain as printed. “Also recorded” adds a separate entry of the source.

Columns and labels:
[1] = target: T1, rP2X7-R125A/Q143A (Rattus norvegicus, UniProt Q64663, Q143A/R125A); assay: TEVC dose response; assay type: cell-based; conditions: read-out: EC50 (apparent affinity), mean ± SD, triplicate
T1 sequence (Q64663 1-595 R125A/Q143A): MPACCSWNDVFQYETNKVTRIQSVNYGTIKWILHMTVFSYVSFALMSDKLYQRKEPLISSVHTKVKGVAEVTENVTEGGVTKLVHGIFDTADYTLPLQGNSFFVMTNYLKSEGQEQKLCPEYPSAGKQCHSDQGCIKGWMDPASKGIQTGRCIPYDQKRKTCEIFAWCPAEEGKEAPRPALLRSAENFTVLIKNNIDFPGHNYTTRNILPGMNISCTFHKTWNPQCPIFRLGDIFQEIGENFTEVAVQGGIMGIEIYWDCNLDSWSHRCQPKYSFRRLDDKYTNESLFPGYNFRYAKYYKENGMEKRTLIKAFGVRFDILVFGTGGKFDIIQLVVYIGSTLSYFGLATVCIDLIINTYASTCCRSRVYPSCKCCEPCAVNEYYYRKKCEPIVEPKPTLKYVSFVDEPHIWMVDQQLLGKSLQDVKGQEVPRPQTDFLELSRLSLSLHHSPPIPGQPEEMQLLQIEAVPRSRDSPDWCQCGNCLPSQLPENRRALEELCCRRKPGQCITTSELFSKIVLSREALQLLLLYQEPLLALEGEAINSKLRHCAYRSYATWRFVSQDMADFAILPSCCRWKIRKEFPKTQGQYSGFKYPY
Summary of the method: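 TEVC was run on Xenopus oocytes ~20 h after injection of wild-type or mutant rP2X7 mRNA, in pH 7.4 HEPES buffer with 0.1 mM flufenamic acid. Receptors were facilitated at 100 µM before recording. Dilution series: ATP 1.5 mM–2 µM (7 points), BzATP 300–0.14 µM (8 points). Responses were normalized to the largest concentration, fitted by nonlinear regression for EC50, and averaged across triplicates (mean ± SD).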

[2] = target: T2, rP2X7 triple mutant (R125A/Q143A/I214A) (Rattus norvegicus, UniProt Q64663, I214A/Q143A/R125A); assay: TEVC efficacy experiments, triple mutant rP2X7 in oocytes; assay type: cell-based; conditions: identical concentrations
T2 sequence (Q64663 1-595 R125A/Q143A/I214A): T1 sequence (Q64663 1-595 R125A/Q143A) with I214A
Summary of the method: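 Oocytes expressing rP2X7 (~20 h after mRNA injection), TEVC in pH 7.4 HEPES/flufenamic acid buffer. Each oocyte first received 100 µM ATP as the normalization reference, then sequentially 50 µM ATP, 50 µM BzATP, 100 µM ATP and 100 µM BzATP, with buffer washout to baseline between applications. Normalized currents are from triplicates per concentration per construct; mean ± SD.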

[3] = target: T3, biotinylated rP2X7 (Rattus norvegicus, UniProt Q64663); assay: Bio-layer interferometry; assay type: binding; conditions: for rate constant for association (ka) / rate constant for dissociation (kd): 30 °C, PBS pH 7.4, 0.5 mM DDM, 1:1 Langmuir global fit, mean ± SD of three
T3 sequence (Q64663 1-595): T1 sequence (Q64663 1-595 R125A/Q143A) with A125R, A143Q
Summary of the method: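 Full-length rat P2X7 expressed in HEK293 GnTI cells by BacMam, purified in DDM/CHS (TALON, SEC), then biotinylated with NHS-PEG12-biotin at pH 8.0, 23 °C, 60 min. Loaded at 50 µg/ml onto streptavidin tips, blocked with biocytin. Threefold agonist dilutions (ATP 30–0.12 µM; BzATP 3.3–0.014 µM): 90 s association, 300 s (ATP) or 800 s (BzATP) dissociation. Double reference subtraction used biocytin sensors and zero analyte. KD = kd/ka.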

EC50 [1]	rate constant for association (ka) ([3]; BLI)	rate constant for dissociation (kd) ([3]; BLI)	affinity for rP2X7 lower than that of human P2X3 ([3]; KD rP2X7 vs human P2X3)	affinity for rP2X7 lower than that of zebra fish P2X4 ([3]; KD rP2X7 vs zebra fish P2X4)	higher binding affinity (KD) than ATP ([3]; BLI, rP2X7)	Molecule	efficacy (agonist character, current amplitude) [2]
114 ± 30 µM	9.4 ± 2.4 x10^4 M^−1s^−1	5.1 ± 2.5 x10^−2 s^−1	approximately 190 fold	~46 fold	–	Nc1ncnc2c1ncn2[C@@H]1O[C@H](COP(=O)(O)OP(=O)(O)OP(=O)(O)O)[C@@H](O)[C@H]1O [ATP]	equivalent agonists in terms of efficacy; also recorded: equal current amplitudes
18 ± 4 µM	3.7 ± 1.0 x10^5 M^−1s^−1	2.6 ± 1.0 x10^−3 s^−1	–	–	~ 70 fold	BzATP	equivalent agonists in terms of efficacy; also recorded: equal current amplitudes
